From paper PMC8646148 (Bioorganic chemistry, 2021)

Legend:
[1] = molecular target: T1, PXR (Homo sapiens, UniProt O75469); experiment: PXR reporter gene assay in LS180 cells transfected with pSG5-hPXR and p3A4-luc; format: cell-based; details: for PXR antagonist effect: antagonist mode, in the presence of RIF 10 μM, 24 h
T1 sequence (O75469 1-434): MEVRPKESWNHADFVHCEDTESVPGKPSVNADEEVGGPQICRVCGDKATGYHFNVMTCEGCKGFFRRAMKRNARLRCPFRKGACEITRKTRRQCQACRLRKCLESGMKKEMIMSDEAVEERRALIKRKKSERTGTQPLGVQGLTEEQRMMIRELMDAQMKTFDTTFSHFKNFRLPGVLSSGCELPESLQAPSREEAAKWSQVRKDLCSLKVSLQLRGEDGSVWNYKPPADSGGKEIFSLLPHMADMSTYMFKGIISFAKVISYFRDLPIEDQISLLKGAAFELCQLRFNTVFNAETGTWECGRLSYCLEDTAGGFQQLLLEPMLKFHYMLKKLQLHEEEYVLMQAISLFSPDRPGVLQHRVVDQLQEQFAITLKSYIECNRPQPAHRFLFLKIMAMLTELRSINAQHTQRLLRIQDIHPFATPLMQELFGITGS
Procedure, shortened: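 LS180 cells were lipofected transiently with pSG5-hPXR and p3A4-luc, then treated 24 h with test compound at up to 50 μM in DMSO 0.1% v/v. Agonist mode had no rifampicin; antagonist mode had RIF 10 μM. Luciferase was read after lysis. Antagonist data are % of the 10 μM RIF maximum. Four technical replicates, three consecutive passages.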

[2] = molecular target: T2, ligand-binding domain of human PXR (Homo sapiens, UniProt O75469); experiment: LanthaScreen TR-FRET PXR
T2 sequence (O75469 146-433 limits assumed): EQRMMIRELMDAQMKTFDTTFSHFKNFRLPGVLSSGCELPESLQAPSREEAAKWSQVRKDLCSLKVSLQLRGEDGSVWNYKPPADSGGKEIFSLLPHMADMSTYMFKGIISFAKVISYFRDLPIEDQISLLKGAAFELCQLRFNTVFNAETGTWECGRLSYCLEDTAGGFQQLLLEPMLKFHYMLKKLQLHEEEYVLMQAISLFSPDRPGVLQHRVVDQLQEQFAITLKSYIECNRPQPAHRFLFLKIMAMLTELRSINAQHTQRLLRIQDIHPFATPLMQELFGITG
Procedure, shortened: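 LanthaScreen TR-FRET competitive binding used the human PXR ligand-binding domain and measured displacement of a fluorescent ligand. The signal was the emission ratio 520 nm/495 nm, plotted against test compound concentration. IC50 came from interpolated sigmoidal 4PL variable-slope curves. Quadruplicate wells; at least four independent experiments. Positive control: SR12813 at 100 μM.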

[3] = molecular target: T3, AhR (Homo sapiens, UniProt P35869); experiment: AhR reporter gene assay in stably transfected AZ-AHR cells; format: cell-based; details: 24 h; for AhR agonistic activity: agonist mode, AZ-AHR cells; for Inhibition of TCDD-inducible luciferase activity: antagonist mode, TCDD 5 nM, attributed to cytotoxicity
T3 sequence (P35869 11-848): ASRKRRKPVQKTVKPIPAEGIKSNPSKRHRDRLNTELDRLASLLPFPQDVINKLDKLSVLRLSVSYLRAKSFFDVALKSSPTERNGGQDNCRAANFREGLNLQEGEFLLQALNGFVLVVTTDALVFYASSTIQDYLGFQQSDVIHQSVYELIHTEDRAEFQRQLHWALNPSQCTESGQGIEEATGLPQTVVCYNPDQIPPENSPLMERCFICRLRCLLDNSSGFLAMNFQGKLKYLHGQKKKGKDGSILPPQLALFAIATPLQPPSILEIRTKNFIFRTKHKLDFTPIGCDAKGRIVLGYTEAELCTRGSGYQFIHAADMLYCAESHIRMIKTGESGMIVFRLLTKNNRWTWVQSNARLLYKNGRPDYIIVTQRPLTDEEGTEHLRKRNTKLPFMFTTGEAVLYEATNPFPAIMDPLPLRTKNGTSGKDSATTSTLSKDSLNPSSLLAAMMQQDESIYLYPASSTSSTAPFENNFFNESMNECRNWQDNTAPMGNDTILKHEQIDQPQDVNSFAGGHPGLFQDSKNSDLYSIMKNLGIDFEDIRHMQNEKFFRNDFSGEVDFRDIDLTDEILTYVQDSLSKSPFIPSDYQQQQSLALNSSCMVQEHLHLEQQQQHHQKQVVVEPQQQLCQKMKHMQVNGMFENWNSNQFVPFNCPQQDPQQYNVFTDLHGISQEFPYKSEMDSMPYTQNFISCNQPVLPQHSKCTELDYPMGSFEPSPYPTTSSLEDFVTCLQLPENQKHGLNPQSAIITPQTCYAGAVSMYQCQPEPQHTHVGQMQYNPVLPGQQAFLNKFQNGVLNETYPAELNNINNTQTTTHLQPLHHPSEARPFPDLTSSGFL
Procedure, shortened: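 AZ-AHR human hepatoma cells stably carrying an AhR-responsive luciferase reporter were exposed for 24 h to test compound at up to 50 μM (vehicle DMSO 0.1% v/v). Agonist mode was run without TCDD; antagonist mode with TCDD 5 nM. Lysed cells were read for luciferase. Agonist data are fold over negative control; antagonist data are % of the 5 nM TCDD maximum. Four wells per treatment, three consecutive passages.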

[4] = system: CYP1A2 mRNA; experiment: qRT-PCR of CYP1A2 in primary human hepatocytes; format: cell-based; details: human hepatocytes from five donors, 10 μM, 24 h
Procedure, shortened: (§1)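 Long-term monolayer primary human hepatocytes came from five male donors aged 43–89 years. They were treated 24 h with test compound at 10 μM, with vehicle DMSO 0.1% v/v and reference ligands TCDD 10 nM and RIF 10 μM. Total RNA was extracted with TRI Reagent, and mRNA was measured by probe-based qRT-PCR normalized to GAPDH. Statistics: one-way ANOVA, with 2-fold induction as threshold.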

[5] = system: LS180 cells; experiment: MTT test in LS180 cells; format: cell-based, human; details: 50 μM, 24 h
Procedure, shortened: (§2)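 MTT viability was run alongside the reporter assays in AZ-AHR cells and in PXR-transfected LS180 cells. Exposure was 24 h to test compound at up to 50 μM, with vehicle DMSO 0.1% v/v. Results are given as % viability. Four technical replicates per treatment, across three consecutive cell passages.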

[6] = system: MDR1 mRNA; experiment: qRT-PCR of MDR1 in intestinal adenocarcinoma cells; format: cell-based, human; details: 24 h; for Induction of MDR1 mRNA: LS174T, LS174T+PXR and LS180+PXR cells; for Induction of MDR1 mRNA in PXR-KO cells: PXR-KO LS174T cells
Procedure, shortened: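 Four intestinal models were used: LS174T wild-type, a CRISPR-Cas9 PXR-knockout LS174T line, and LS174T and LS180 cells transiently transfected with a human PXR expression vector. Cells were treated 24 h with test compound at 10 μM (DMSO 0.1% v/v), alongside TCDD 10 nM or RIF 10 μM. MDR1 mRNA was measured by qRT-PCR normalized to GAPDH. Three consecutive passages, one well per treatment.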

[7] = system: CYP1A1 mRNA; experiment: qRT-PCR of CYP1A1 in primary human hepatocytes; format: cell-based; details: human hepatocytes from five donors, 10 μM, 24 h
Procedure, shortened: as §1

[8] = system: AZ-AHR cells; experiment: MTT test in AZ-AHR cells; format: cell-based, human; details: 24 h, up to 50 μM
Procedure, shortened: as §2

[9] = system: CYP3A11 mRNA; experiment: CYP3A11 gene expression in tissues of mice expressing the human PXR transgene; format: in vivo, mice expressing the human PXR gene (hPXR)
Procedure, shortened: (§3)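 Humanized hPXR mice (C57BL/6 background, 6–10 weeks) received 10% DMSO or test compound in 3 or 5 doses of 500 μM each, 12 h apart. Groups had n = 3 (1 male, 2 females). Small intestine, large intestine and liver were assayed by qRT-PCR for CYP3A11 and MDR1a mRNA. Analysis: unpaired multiple t-tests with Holm-Sidak correction, α = 0.05, and a ≥2-fold induction criterion.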

[10] = system: MDR1a mRNA; experiment: MDR1a gene expression in tissues of mice expressing the human PXR transgene; format: in vivo, mice expressing the human PXR gene (hPXR)
Procedure, shortened: as §3

[11] = system: CYP3A4 mRNA; experiment: qRT-PCR of CYP3A4 in primary human hepatocytes; format: cell-based; details: five hepatocyte cultures, 10 μM, 24 h
[12] = system: CYP3A11 mRNA; details: PXR target genes CYP3A11 and MDR1a; depending on the dose schedule; ref [21]; cited from earlier work
[13] = molecular target: T1, PXR; details: ref [21]; cited from earlier work
[14] = system: MDR1 mRNA; experiment: qRT-PCR of MDR1 in primary human hepatocytes; format: cell-based; details: five hepatocyte cultures, RIF 10 μM, 24 h
[15] = liver, large and small intestine, 3 or 5 doses (500 μM/dose), 12 h interval

| SMILES | EC50 [1] | IC50 [2] | AhR agonistic activity [3] | Cytotoxicity (MTT) [5] | PXR antagonist effect [1] | Induction of MDR1 mRNA [6] | Induction of MDR1 mRNA in PXR-KO cells [6] | Cytotoxicity in AZ-AHR cells [8] | Inhibition of TCDD-inducible luciferase activity [3] | also measured |
| --- | --- | --- | --- | --- | --- | --- | --- | --- | --- | --- |
| C#CCC(O)(c1ccncc1)c1cc2ccccc2[nH]1 (stereo not shown) [CVK-003, 1-(1H-indol-2-yl)-1-(pyridin-4-yl)but-3-yn-1-ol] | 7500 nM | 8590 nM | strong | – | – | – | – | – | – | – |
| O=C(c1ccn2ccnc2c1)c1cc2ccccc2n1S(=O)(=O)c1ccccc1 [CVK-016, imidazo[1,2-a]pyridin-7-yl(1-(phenylsulfonyl)-1H-indol-2-yl)methanone] | ~800 nM | – | – | slightly cytotoxic | Dose-dependent antagonist effects | Dose-dependent induction | no effects | cytotoxic effects | Dose-dependent inhibition | Induction of hepatic CYP1A2 mRNA [4]: significantly induced; Induction of hepatic CYP1A1 mRNA [7]: significantly induced |
| O=S(=O)(c1ccccc1)n1c(C(O)c2ccn3ccnc3c2)cc2ccccc21 (stereo not shown) [CVK-017, imidazo[1,2-a]pyridin-7-yl(1-(phenylsulfonyl)-1H-indol-2-yl)methanol] | ~800 nM | – | moderate | slightly cytotoxic | Dose-dependent antagonist effects | Dose-dependent induction | no effects | cytotoxic effects | Dose-dependent inhibition | – |
| C#CCC(O)(c1ccn2ccnc2c1)c1cc2ccccc2n1S(=O)(=O)c1ccccc1 (stereo not shown) [CVK-021, 1-(imidazo[1,2-a]pyridin-7-yl)-1-(1-(phenylsulfonyl)-1H-indol-2-yl)but-3-yn-1-ol] | ~800 nM | 920 nM | – | slightly cytotoxic | Dose-dependent antagonist effects | Dose-dependent induction | no effects | cytotoxic effects | Dose-dependent inhibition | CYP3A11 gene expression ([9]; 3-dose and 5-dose study): not affected; Induction (≥ 2) of mean CYP3A11 mRNA expression [9, 15]: no significant induction; MDR1a gene expression, Figure 7A ([10]; large and small intestines): increased gene expression; MDR1a gene expression, Figure 7B ([10]; liver and large intestine): increased gene expression; Induction (≥ 2) of mean MDR1a mRNA expression [10, 15]: no significant induction; Induction of CYP3A4 mRNA in human hepatocytes [11]: significantly induced CYP3A4 mRNA in all five human hepatocytes cultures |
| C#CCC(O)(c1ccncc1)c1cc2ccccc2n1S(=O)(=O)c1ccccc1 (stereo not shown) [FKK6, 1-(1-(phenylsulfonyl)-1H-indol-2-yl)-1-(pyridin-4-yl)but-3-yn-1-ol] | – | – | – | – | – | – | – | – | – | Induction of PXR target genes in mouse intestines or liver [12]: robustly induced; PXR versus AhR agonist selectivity [13]: selective PXR agonist |
| CO[C@H]1/C=C/O[C@@]2(C)Oc3c(C)c(O)c4c(O)c(c(/C=N/N5CCN(C)CC5)c(O)c4c3C2=O)NC(=O)/C(C)=C\C=C\[C@H](C)[C@H](O)[C@@H](C)[C@@H](O)[C@@H](C)[C@H](OC(C)=O)[C@@H]1C [rifampicin] | – | – | – | – | – | – | – | – | – | Induction of MDR1 mRNA in human hepatocytes [14]: induction only by rifampicin and only in three hepatocytes cultures |
